Data reported in ChEMBL document CHEMBL3612055, “Design, synthesis and biological evaluation of 1,3-diphenyl-1H-pyrazole derivatives containing benzimidazole skeleton as potential anticancer and apoptosis inducing agents” (Eur J Med Chem, 2015).
pIC50: −log10 of the molar value. Active and inactive are the calls of the source. No cut-off for these calls is given here.

Key:
MCF7 [1] = test: Induction of apoptosis in human MCF7 cells assessed as chromatin condensation at IC50 level incubated for 24 hrs by Hoechst […] staining based fluorescence microscopy; type: functional
Procedure, shortened: (§1)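 They were fixed in 4% paraformaldehyde and stained with Hoechst […] (5 µg/mL, 30 min, room temperature). Nuclei in random fields were imaged by fluorescence microscopy (ex 350 / em 460 nm). Apoptotic fraction is mean ± SD of three independent experiments; DMSO control.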

MCF7 [2] = test: Induction of cell cycle arrest in human MCF7 cells assessed as reduction in accumulation at G2/M phase at IC50 level incubated for 24 hrs by propidium iodide staining based flow cytometry; type: functional
Procedure, shortened: (§2)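 Floating and adherent cells were fixed in 70% ethanol at 4 °C and rehydrated. They were stained 15 min with PI/Triton X-100/RNase A. 10000 events were acquired by flow cytometry. G0/G1, S and G2/M percentages were gated in FlowJo.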

MCF7 [3] = test: Induction of apoptosis in human MCF7 cells assessed as nuclear fragmentation at IC50 level incubated for 24 hrs by Hoechst […] staining based fluorescence microscopy; type: functional; procedure, shortened: as §1
MCF7 [4] = test: Induction of apoptosis in human MCF7 cells assessed as increase in Bax mRNA expression at IC50 level incubated for 24 hrs by RT-PCR method; type: functional, cell-based
Procedure, shortened: (§3)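 Total RNA was Trizol-extracted and 1 µg reverse-transcribed with random primers. Real-time PCR ran 95 °C 3 min, then 40 cycles of 95 °C 1 s / 60 °C 20 s. Fold change came from comparative CT, normalised to β-actin. Reactions ran in triplicate, across three experiments.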

HeLa = test: Anticancer activity against human HeLa cells assessed as reduction in cell growth incubated for 48 hrs by MTT assay; type: functional, cell-based
MCF7 [5] = test: Anticancer activity against human MCF7 cells assessed as reduction in cell growth incubated for 48 hrs by MTT assay; type: functional, cell-based; settings: MCF7, 48 h
MCF7 [6] = test: Induction of ROS generation in human MCF7 cells at IC50 level incubated for 24 hrs by carboxy-DCFDA staining based fluorescence microscopy; type: functional
Procedure, shortened: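 Carboxy-DCFDA (10 µM) was added for 30 min at room temperature in the dark. Cells were washed and resuspended at 5×10^4 cells/mL. Fluorescence was read by spectrofluorometry at ex 488 / em 525 nm, with fluorescence microscopy images also taken.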

A549 = test: Anticancer activity against human A549 cells assessed as reduction in cell growth incubated for 48 hrs by MTT assay; type: functional, cell-based; settings: A549, 48 h
MCF7 [7] = test: Effect on CDK1 cyclin D1 mRNA expression in human MCF7 cells at IC50 level incubated for 24 hrs by RT-PCR method; type: functional, cell-based; procedure, shortened: as §3
MCF7 [8] = test: Induction of cell morphology changes in human MCF7 cells assessed as cell shrinkage at IC50 level incubated for 48 hrs by phase contrast microscopy; type: functional, cell-based
Procedure, shortened: (§4)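 MCF-7 cells were kept in DMEM/10% FBS and used at passages 4-8. […] Detachment, shrinkage and viable cell numbers were scored under phase contrast microscopy against untreated cells.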

MCF7 [9] = test: Anticancer activity against human MCF7 cells assessed as reduction in cell viability at IC50 level incubated for 48 hrs; type: functional, cell-based; procedure, shortened: as §4
MCF7 [10] = test: Increase in E-cadherin mRNA expression in human MCF7 cells at IC50 level incubated for 24 hrs by RT-PCR method; type: functional; procedure, shortened: as §3
MCF7 [11] = test: Induction of cell cycle arrest in human MCF7 cells assessed as reduction in accumulation at S phase at IC50 level incubated for 24 hrs by propidium iodide staining based flow cytometry; type: functional; procedure, shortened: as §2
MCF7 [12] = test: Increase in cyclin B1 mRNA expression in human MCF7 cells at IC50 level incubated for 24 hrs by RT-PCR method; type: functional; procedure, shortened: as §3
MCF7 [13] = test: Induction of cell cycle arrest in human MCF7 cells assessed as accumulation at G1 phase at IC50 level incubated for 24 hrs by propidium iodide staining based flow cytometry (reference value: 72.3%); type: functional; procedure, shortened: as §2
MCF7 [14] = test: Induction of cell morphology changes in human MCF7 cells assessed as cell detachment at IC50 level incubated for 48 hrs by phase contrast microscopy; type: functional, cell-based; procedure, shortened: as §4
HaCaT = test: Cytotoxic activity against human HaCaT cells assessed as reduction in cell growth incubated for 48 hrs by MTT assay; type: cell-based
MCF7 [15] = test: Reduction in cyclin D1 mRNA expression in human MCF7 cells at IC50 level incubated for 24 hrs by RT-PCR method; type: functional, cell-based; procedure, shortened: as §3
MCF7 [16] = test: Increase in beta-catenin mRNA expression in human MCF7 cells at IC50 level incubated for 24 hrs by RT-PCR method; type: functional; procedure, shortened: as §3
MCF7 [17] = test: Inhibition of colony formation in human MCF7 cells assessed as reduction in clonogenic survival at IC50 level incubated for 24 hrs followed medium replacement with fresh medium and further incubation for 14 days; type: functional
MCF7 [18] = test: Induction of apoptosis in human MCF7 cells assessed as increase in caspase-3 mRNA expression at IC50 level incubated for 24 hrs by RT-PCR method; type: functional, cell-based; procedure, shortened: as §3
MCF7 [19] = test: Induction of apoptosis in human MCF7 cells assessed as reduction in Bcl2 mRNA expression at IC50 level incubated for 24 hrs by RT-PCR method; type: functional, cell-based; procedure, shortened: as §3
MCF7 [20] = test: Reduction in mitochondrial membrane potential in human MCF7 cells at IC50 level incubated for 24 hrs by rhodamine 123 staining based fluorescence microscopy; type: functional
Procedure, shortened: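 Harvested cells were loaded with rhodamine 123 (5 µg/mL), washed and incubated 30 min at room temperature. They were analysed by flow cytometry and fluorescence microscopy, and fluorescence loss was quantified by spectrofluorometry vs untreated cells.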

MCF7 [21] = test: Induction of apoptosis in human MCF7 cells assessed as DNA fragmentation at IC50 level incubated for 24 hrs by ethidium bromide staining based agarose gel electrophoresis method; type: functional, cell-based
Procedure, shortened: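 Pellets were lysed in SDS/EDTA/Tris pH 8.0 buffer with RNase A (37 °C, 90 min), then proteinase K (50 °C, 1 h). DNA was precipitated with ammonium acetate/ethanol. It was run on 1.5% agarose in TBE and stained with ethidium bromide, against control cells.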

MCF7 [22] = test: Induction of apoptosis in human MCF7 cells assessed as increase in caspase-7 mRNA expression at IC50 level incubated for 24 hrs by RT-PCR method; type: functional, cell-based; procedure, shortened: as §3
MCF7 [23] = test: Inhibition of cell migration of human MCF7 cells at IC50 level incubated for 24 to 72 hrs by phase contrast microscopy based wound healing assay; type: functional
Procedure, shortened: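 Confluent MCF-7 monolayers (5×10^5 cells/well, 24 h) were scratched with a pipette tip and washed with PBS pH 7.4. Medium with IC50 concentrations was then added. Cells entering the wound were photographed by phase contrast at 0, 24, 48 and 72 h, in ≥3 random fields per well.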

pIC50 (HeLa) | pIC50 (MCF7 [5]) | pIC50 (A549) | Compound | Activity (MCF7 [2]) | Activity (MCF7 [4]) | fold change (FC) (MCF7 [6]) | Activity (MCF7 [7]) | Activity (MCF7 [8]) | Activity (MCF7 [9]) | fold change (FC) (MCF7 [10]) | Activity (MCF7 [11]) | fold change (FC) (MCF7 [12]) | Activity (MCF7 [13]) [%] | Activity (MCF7 [14]) | pIC50 (HaCaT) | inhibition (MCF7 [15]) | fold change (FC) (MCF7 [16]) | inhibition (INH) (MCF7 [17]) [%] | Activity (MCF7 [18]) | Activity (MCF7 [19]) | further results
5.80 | 6.02 | 5.95 | Fc1ccc(-c2nn(-c3ccccc3)cc2-c2nc3cc(F)ccc3[nH]2)cc1 | Active | Active | 2 | inactive | Active | Active | 1.6 | Active | 1.1 | 84.7 | Active | < 4.30 | Active | 1.4 | 50 | Active | Active | Activity (MCF7 [1]): 26%; Activity (MCF7 [3]): 26%; inhibition (INH) (MCF7 [20]): 44%; Activity (MCF7 [21]): Active; Activity (MCF7 [22]): Active; inhibition (MCF7 [23]): Active
5.75 | 6.08 | 5.74 | Brc1ccc2[nH]c(-c3cn(-c4ccccc4)nc3-c3ccccc3)nc2c1 | Active | Active | 2 | inactive | Active | Active | 2.2 | Active | 1.1 | 85.2 | Active | < 4.30 | Active | 1.4 | 50 | Active | Active | inhibition (INH) (MCF7 [20]): 62%; Activity (MCF7 [21]): Active; Activity (MCF7 [22]): Active; inhibition (MCF7 [23]): Active
5.79 | 5.93 | 5.87 | Clc1ccc(-c2nn(-c3ccccc3)cc2-c2nc3cc(Cl)ccc3[nH]2)cc1 | Active | Active | 2 | inactive | Active | Active | 1.6 | Active | 1.1 | 81.3 | Active | < 4.30 | Active | 1.4 | 50 | Active | Active | Activity (MCF7 [1]): 32%; Activity (MCF7 [3]): 32%; inhibition (INH) (MCF7 [20]): 44%; Activity (MCF7 [21]): Active; Activity (MCF7 [22]): Active; inhibition (MCF7 [23]): Active
